Source: PubChem BioAssay
The list is not random: actives were taken first. Their share in the collection is about 4.7%.
KCC2 mod – KCC2 cotransporter modulators, thallium flux, primary screen, cell-based, HEK293 KCC2, FluoZin-2 fluorescence, MLSMR. KCC2 cells, thallium flux FluoZin-2 fluorescence. actives 2.2% (n = 190,000). AID 1456, 2008. B-score of Tl+ flux slope (higher = more flux/activation; lower = inhibition) at 10 µM. Solute carrier family 12 member 5 (Homo sapiens), Q9H2X9;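 active = thallium flux slope and its plate-corrected score both differing from the plate sample mean at a set confidence after two filtering rounds, in either direction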;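 note: slope of fluorescence scaled to starting intensity during 10 to 20 s after thallium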
Target sequence (Q9H2X9 whole entry, looked up): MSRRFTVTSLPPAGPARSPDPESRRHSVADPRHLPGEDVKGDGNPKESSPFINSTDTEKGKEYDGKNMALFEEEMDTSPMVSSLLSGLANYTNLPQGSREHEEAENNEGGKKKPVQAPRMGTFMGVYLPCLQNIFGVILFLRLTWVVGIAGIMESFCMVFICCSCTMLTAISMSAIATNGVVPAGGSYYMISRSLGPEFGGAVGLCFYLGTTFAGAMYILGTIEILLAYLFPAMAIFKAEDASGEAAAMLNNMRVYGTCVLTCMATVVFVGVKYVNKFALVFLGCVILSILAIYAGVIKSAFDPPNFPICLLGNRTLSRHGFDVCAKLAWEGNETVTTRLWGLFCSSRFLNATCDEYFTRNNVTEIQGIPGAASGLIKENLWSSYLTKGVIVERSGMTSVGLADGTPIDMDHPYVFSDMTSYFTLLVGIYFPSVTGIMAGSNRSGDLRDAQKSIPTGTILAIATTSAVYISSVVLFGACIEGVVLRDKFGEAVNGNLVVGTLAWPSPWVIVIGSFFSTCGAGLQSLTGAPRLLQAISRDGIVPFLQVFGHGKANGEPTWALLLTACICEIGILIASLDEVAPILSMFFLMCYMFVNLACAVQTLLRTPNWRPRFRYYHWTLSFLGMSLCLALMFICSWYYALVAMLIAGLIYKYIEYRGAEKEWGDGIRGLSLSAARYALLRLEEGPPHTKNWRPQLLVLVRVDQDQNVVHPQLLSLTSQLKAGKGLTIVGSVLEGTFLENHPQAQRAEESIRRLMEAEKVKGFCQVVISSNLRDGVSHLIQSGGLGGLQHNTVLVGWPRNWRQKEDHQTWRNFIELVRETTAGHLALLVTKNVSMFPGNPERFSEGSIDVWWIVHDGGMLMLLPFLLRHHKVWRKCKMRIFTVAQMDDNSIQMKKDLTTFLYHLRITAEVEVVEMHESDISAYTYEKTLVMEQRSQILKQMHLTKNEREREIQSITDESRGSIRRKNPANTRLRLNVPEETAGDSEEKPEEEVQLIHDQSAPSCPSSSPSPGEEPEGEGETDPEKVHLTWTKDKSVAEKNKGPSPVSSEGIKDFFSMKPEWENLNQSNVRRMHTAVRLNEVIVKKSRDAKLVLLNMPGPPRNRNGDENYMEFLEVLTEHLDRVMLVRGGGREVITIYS
MrgX1 PAM – positive allosteric modulators of MrgX1, primary screen, HEK293 cells, Fluo-4 calcium flux; B-score at 10 µM; actives 0.63% (n = 310,000); Mas-related G-protein coupled receptor member X1 (Homo sapiens), Q96LB2; FDSS; stronger effect = higher value;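 active = plate-corrected calcium response at least 3 library SD above typical, normal starting fluorescence, not activating the receptor alone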;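 note: compound read alongside a low EC10 to EC30 dose of BAM8-22 agonist; peak minus trough fluorescence over baseline measured at the second addition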
RGS4 act – RGS4 potentiators or activators, primary screen, cell-based, HEK293 M3R inducible RGS4, calcium flux | carbachol calcium flux Fluo4; stronger effect = lower value | B-score at 10 µM | actives 0.92% (n = 310,000);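 active = B-score of the integrated calcium signal more than 4 SD below the library mean, with starting fluorescence not abnormally high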;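 note: negative B-score means reduced calcium response which marks RGS4 activation or potentiation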
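System: HEK293 FlpIn-TREx cells, stable M3R, doxycycline-inducible RGS4. Timing: overnight RGS4 induction, 30 min dye load 37 °C, 20 min compound RT. Also added: carbachol, ECmax concentration. Measured by: Fluo4 fluorescence kinetic imaging of calcium. Evaluation: integrated calcium ratio converted to B score.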
RGS4 inh – RGS4 inhibitors, primary screen, cell-based, HEK293 M3R inducible RGS4, calcium flux; actives 0.45% (n = 310,000); Fluo-4 calcium flux; stronger effect = higher value; triggered by carbachol at its EC20; Regulator of G-protein signaling 4 (Homo sapiens), P49798; B-score at 10 µM;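 active = B-score, a plate-corrected calcium signal, over three deviations above library mean, with baseline fluorescence within five deviations of library mean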;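 note: RGS4 expression induced by doxycycline in cells with stable M3 receptor; B-score is computed from the integrated fluorescence ratio over baseline after carbachol; higher B-score means a larger calcium signal and so more RGS4 inhibition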
MrgX1 antagonist – antagonists of human MrgX1 receptor, primary screen, HEK293 cells, Fluo-4 calcium flux; Mas-related G-protein coupled receptor member X1 (Homo sapiens), Q96LB2; BAM8-22 antagonism; stronger effect = lower value; B-score at 10 µM; actives 1.3% (n = 310,000); AID 588676, 2011;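 active = calcium-response B-score plate-corrected more than 3 library SD below zero, starting fluorescence within 5 deviations, no agonist response on first addition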;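 note: peak minus trough fluorescence over baseline after final BAM8-22 challenge near maximal dose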
MrgX1 ag – agonists of human MrgX1 receptor, primary screen, HEK293 cells, Fluo-4 calcium flux | AID 588627, 2011 | Mas-related G-protein coupled receptor member X1 (Homo sapiens), Q96LB2 | Fluo-4 calcium fluorescence, agonist mode; stronger effect = higher value | B-score at 10 µM | actives 0.44% (n = 310,000);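 active = calcium response B-score plate-corrected fluorescence ratio at least 3 library SD, with starting fluorescence B-score inside 5 SD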
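Test system: Stable human MrgX1 HEK293 cell line | Schedule: Overnight plating before 1 h dye loading | Read-out basis: Baseline-normalised fluorescence change ratio, B-scored | Detection: Kinetic calcium dye fluorescence, Fluo-4 NW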
RGS4 inh valid – enhanced carbachol calcium response, M3R/RGS4 cells, RGS4 inhibitor project, cell-based, validation screen, HEK293 M3R/RGS4, calcium flux; shares compounds with RGS4 inh; AID 492999, 2010; actives 65% (n = 1,700); carbachol calcium Fluo-4 fluorescence; carbachol added at its EC20; 0 = buffer wells, 100 = carbachol control; calcium response, % at 10 µM;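 active = duplicate-averaged calcium response above the buffer-only control mean plus 5 SD of those controls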;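 note: integrated fluorescence ratio F max minus min over baseline F0; higher response in RGS4-induced cells means RGS4 inhibition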
RGS4 uninduced – carbachol calcium response in non-induced M3R cells, confirmation, counter-screen for RGS4 inhibitor project, cell-based, HEK293 M3R | shares compounds with RGS4 inh | carbachol calcium Fluo-4; submaximal (EC20) carbachol stimulus; buffer wells 0%, carbachol control wells 100% | activity (percent), % at 10 µM | actives 20% (n = 1,900); call rule not given here;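 note: RGS4 induction absent so cells express M3R without RGS4; higher means more calcium signal and flags a non-specific hit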
RGS4 inh ctr2 – second counter-screen for RGS4 inhibitors: non-induced cells without carbachol. AID 493001. shares compounds with RGS4 inh. HEK293 M3R/RGS4 non-induced, Fluo-4 calcium, no carbachol; normalised: buffer wells 0%, carbachol wells 100%. calcium response (agonist-mode artifact), % at 10 µM. actives 22% (n = 1,900);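 active = duplicate-averaged calcium rise in uninduced cells above buffer wells' mean plus 5 SD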
An asterisk follows results filed as active; i = inactive; x = not tested or not shown.

SMILES	KCC2 mod	MrgX1 PAM	RGS4 act	RGS4 inh	MrgX1 antagonist	MrgX1 ag	RGS4 inh valid	RGS4 uninduced	RGS4 inh ctr2
CC[C@H](C)[C@@H](NC(=O)O[C@@H]1C(=O)c2cc(OC)ccc2O[C@H]1c1ccc(OC)c(Br)c1)C(=O)OC	1.54	i	x	x	i	i	x	x	x
N#C/C(=C\c1cccc(Br)c1)C(=O)N1CCCCC1	x	i	i	6.46*	i	i	25.0%*	i	i
COC(=O)c1ccc(NC(=S)Nc2ccc3ccccc3c2)cc1	0.17	i	i	7.77*	i	i	i	i	i
CC(C)Cn1c(CCCNC(=O)c2ccco2)nc2ccccc21	x	i	i	i	i	i	x	x	x
C[C@]12C(=O)N(c3ccc(Cl)cc3)C(=O)N1[C@H]1c3ccccc3OC[C@@H]1[C@H]2c1ccccc1	x	i	i	i	i	i	i	i	i
Cc1ccccc1OCCNc1cc(N2CCCCC2)ccc1[N+](=O)[O-]	0.00414	i	i	i	i	i	i	i	i
S=C(Nc1cccnc1)NC1CC2CCC1C2 (centres undefined)	x	i	i	i	i	i	x	x	x
CCN(CC)CCCN(C(=O)c1ccc(F)cc1)c1nc(-c2ccc(OC)cc2)cs1	x	i	i	i	i	i	x	x	x
COc1ccc(Cl)cc1NC(=O)c1cc(-c2cc(C)ccc2O)n[nH]1	-0.0786	i	i	i	i	i	i	i	i
COc1ccc(CCNC(=O)c2cc3c(cc2Cl)N2CCCCCC2=NS3(=O)=O)cc1	x	i	i	i	i	i	x	x	x
COc1ccc(CNc2ccc(C)cc2)cc1Br	-0.724	i	i	i	i	i	x	x	x
Cc1nn(CC(=O)NCc2ccco2)c(C)c1[N+](=O)[O-]	0.307	i	i	i	i	i	x	x	x
CC(C)(C)c1cccc(/C=N/O)c1O	x	i	i	10.5*	i	i	24.5%*	44.5%*	i
Oc1ccc(-c2csc(Nc3ccccn3)n2)cc1	x	i	i	i	i	i	i	i	i
CCCNC(=O)NC(=O)CN1C(=O)NC(C)(c2ccc3ccccc3c2)C1=O (centres undefined)	x	i	i	i	i	i	x	x	x
COc1ccc(NS(=O)(=O)c2ccc3nc(COc4cccc5ccccc45)[nH]c3c2)cc1	1.15	i	i	8.5*	i	i	7.0%*	i	i
COc1ccc(S(=O)(=O)N2CCCC(C(=O)NCc3cccnc3)C2)cc1OC (centres undefined)	x	i	i	i	i	i	x	x	x
Cc1ccc(C(=O)NC(C#N)=C(Cl)Cl)cc1	1.38	x	i	9.82*	x	x	21.0%*	i	i
O=C(NC(=S)Nc1cccnc1)c1ccccc1	x	i	i	i	i	i	x	x	x
Cc1noc(NS(=O)(=O)c2ccc(N/C=C\C(=O)c3ccc(F)cc3)cc2)c1C	-0.0714	i	i	i	i	i	x	36.5%*	i
Cc1ccc(-c2csc(Nc3ccccn3)n2)cc1	x	i	i	9.05*	i	i	i	i	i
Cc1noc(NS(=O)(=O)c2ccc(N/C=C\C(=O)c3ccccc3)cc2)c1C	-0.271	i	i	i	i	i	x	i	i
COc1ccc(Cl)cc1NC(=O)c1cc(-c2ccc(C)cc2O)n[nH]1	0.0144	i	i	i	i	i	x	i	i
O=C1COc2ccc(C(=O)CCl)cc2N1	x	i	i	12.7*	i	i	65.5%*	58.0%*	9.5%*
Cc1nn(-c2ccccc2)c(C)c1C(=O)NCc1ccccc1F	x	i	i	i	i	i	x	x	x
SMILES	KCC2 mod	MrgX1 PAM	RGS4 act	RGS4 inh	MrgX1 antagonist	MrgX1 ag	RGS4 inh valid	RGS4 uninduced	RGS4 inh ctr2
Cc1cc(=O)oc2c(C)c(OC(C)C(=O)NCc3ccccn3)ccc12 (centres undefined)	x	i	i	i	i	i	x	x	x
COc1ccc(/C=C2\CCCC3C2=NN(C(=O)CSc2ncn[nH]2)C3c2ccc(OC)cc2)cc1 (centres undefined)	0.863	i	i	i	i	i	x	i	i
CC(=O)Nc1ccc(S(=O)(=O)NNc2cccc(C)c2)cc1	x	i	i	i	i	i	x	x	x
c1cc2c3c(cccc3c1)C(N1CCCCC1)=N2	x	i	i	i	i	i	x	x	x
O=C(NC1CCCc2ccccc21)c1c(F)cccc1Cl (centres undefined)	x	i	i	i	i	i	x	x	x
Cc1cc(-c2nc(C)c(C(=O)NN)s2)no1	0.32	i	i	i	i	i	x	x	x
Cc1cc(/C=N/NC(=O)c2ccc(O)cc2)c(C)n1CC(C)C	-1.27	i	i	i	i	i	x	x	x
C[C@]12C(=O)N(c3ccc(Cl)cc3)C(=O)N1[C@@H]1c3ccccc3OC[C@@H]1[C@H]2c1ccccc1	x	i	i	i	i	i	i	i	i
CCOCCCNC(=O)CN1C(=O)COc2ccc(S(=O)(=O)N3CCOCC3)cc21	x	i	i	27.5*	i	i	6.5%*	i	i
C=CCNC(=S)N/N=C(\C)c1ccc(OC)cc1	2.92	i	i	i	i	i	x	x	x
Brc1ccc(C2Nc3cccc4cccc(c34)N2)o1	x	i	i	5.15*	i	i	i	i	i
